According to ChEMBL document CHEMBL4390654, “Microwave-assisted solid-phase synthesis of antisense acpP peptide nucleic acid-peptide conjugates active against colistin- and tigecycline-resistant E. coli and K. pneumoniae” (Eur J Med Chem, 2019):
Numbered stars: 1 amine (or outer) side, 2 acyl side, 3 side chain; on linkers, the order of the positions; unused ones are H or OH. Bridge positions count the residues as written; N and C are the ends. Square brackets hold non-standard residues; d marks the D form. Peptide text beside a SMILES is read from it. I, II: the chains in the order shown. * marks the point of attachment. X3 = CC[C@H](C)[C@@H](C(=O)*)N(C(=O)[C@H](CCCNC(=N)N)NC(=O)CCCCCNC(=O)[C@@H](N)CCCNC(=N)N)C(=O)[C@H](CCCNC(=N)N)NC(=O)CCCCCNC(=O)[C@@H](N)CCCNC(=N)N; Succinimide(1-C2H4CO,3-yl) = O=C1CC([*:1])C(=O)N1CCC(=O)[*:2]; X2 = O=C(OCCOCCN[*:1])[*:2]

Tests used:
Escherichia coli [1] = assay: Antibacterial activity against multi-drug resistant Escherichia coli NMI 3548/14 assessed as reduction in microbial growth incubated for 20 hrs; assay type: functional
Outline: (§1)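 Broth microdilution MIC (modified Hancock protocol) in non-binding polystyrene plates. Inoculum ~2 × 10^5 CFU/mL in Mueller-Hinton broth with Mg²⁺ and Ca²⁺ at 4 mg/L each. Compounds dissolved in water, diluted in 0.01% acetic acid/0.2% BSA (final), added as 10× stocks. Covered plates incubated 20 h at 35 °C (± 2 °C) with 220 rpm circular shaking before MIC read.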

Escherichia coli [2] = assay: Antibacterial activity against multi-drug resistant Escherichia coli NMI 3898/15 assessed as reduction in microbial growth incubated for 20 hrs; assay type: functional; outline: as §1
Acinetobacter baumannii [3] = assay: Antibacterial activity against Acinetobacter baumannii NMI 3658/17 assessed as reduction in microbial growth incubated 20 hrs; assay type: functional
Outline: (§2)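 Broth microdilution MIC after a modified Hancock protocol for cationic peptides, in non-binding polystyrene plates. Inoculum ~2 × 10^5 CFU/mL in Mueller-Hinton broth with Mg²⁺ and Ca²⁺ at 4 mg/L each. Compounds dissolved in water, diluted in 0.01% acetic acid, 0.2% BSA (final), added as 10× aliquots. Covered plates incubated 20 h at 35 °C (± 2 °C) with shaking at 220 rpm. MIC read as lowest inhibiting concentration.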

Klebsiella pneumoniae [4] = assay: Antibacterial activity against multi-drug resistant Klebsiella pneumoniae NMI 2697/14 assessed as reduction in microbial growth incubated for 20 hrs; assay type: functional; outline: as §1
Klebsiella pneumoniae [5] = assay: Antibacterial activity against multi-drug resistant Klebsiella pneumoniae NMI 3081/09 assessed as reduction in microbial growth incubated for 20 hrs; assay type: functional; outline: as §1
Pseudomonas aeruginosa [6] = assay: Antibacterial activity against Pseudomonas aeruginosa PAO1 assessed as reduction in microbial growth incubated for 20 hrs; assay type: functional; outline: as §2
Escherichia coli [7] = assay: Antibacterial activity against Escherichia coli lacking a functional SbmA assessed as reduction in microbial growth incubated for 20 hrs; outline: as §2
Escherichia coli [8] = assay: Antibacterial activity against Escherichia coli ATCC 25922 assessed as reduction in microbial growth incubated for 20 hrs; assay type: functional; outline: as §1
Pseudomonas aeruginosa [9] = assay: Antibacterial activity against Pseudomonas aeruginosa ATCC 27853 assessed as reduction in microbial growth incubated for 20 hrs; assay type: functional; outline: as §2
Pseudomonas aeruginosa [10] = assay: Antibacterial activity against multi-drug resistant Pseudomonas aeruginosa NMI 506/17 assessed as reduction in microbial growth incubated for 20 hrs; assay type: functional; outline: as §1
Klebsiella pneumoniae [11] = assay: Antibacterial activity against Klebsiella pneumoniae ATCC 13883 assessed as reduction in microbial growth incubated for 20 hrs; assay type: functional; outline: as §2
Staphylococcus aureus = assay: Antibacterial activity against Staphylococcus aureus ATCC 29213 assessed as reduction in microbial growth incubated for 20 hrs; assay type: functional; outline: as §2
Acinetobacter baumannii [12] = assay: Antibacterial activity against Acinetobacter baumannii ATCC 19606 assessed as reduction in microbial growth incubated for 20 hrs; assay type: functional; outline: as §2
[13] = Hemolytic activity against RBC (unknown origin) at 100 uM; assay type: ADME, cell-based, Erythrocyte; conditions: red blood cells (erythrocytes); read-out: Activity
[14] = ATCC 19606 = CIP 70.34 = JCM 6841, 20 h

| Compound | MIC (Escherichia coli [7]) | MIC (Escherichia coli [1]; NMI 3548/14, 20 h) | MIC (Escherichia coli [2]; NMI 3898/15, 20 h) | MIC (Klebsiella pneumoniae [4]; NMI 2697/14, 20 h) | MIC (Klebsiella pneumoniae [5]; NMI 3081/09, 20 h) | MIC (Pseudomonas aeruginosa [6]; PAO1, 20 h) | MIC (Escherichia coli [8]; ATCC 25922, 20 h) | MIC (Klebsiella pneumoniae [11]; ATCC 13883, 20 h) | MIC (Staphylococcus aureus; ATCC 29213, 20 h) | MIC (Acinetobacter baumannii [12]; [14]) | hemolysis at 100 µM [13] | further results |
| --- | --- | --- | --- | --- | --- | --- | --- | --- | --- | --- | --- | --- |
| COLISTIN | 0.5 µg/mL |  |  |  |  |  |  |  |  |  |  | MIC (Escherichia coli [1]): 4 µg/mL; MIC (Escherichia coli [2]): 2 to 4 µg/mL; MIC (Acinetobacter baumannii [3]): > 16 µg/mL; MIC (Klebsiella pneumoniae [4]): > 16 µg/mL; MIC (Klebsiella pneumoniae [5]): 0.25 to 1 µg/mL; MIC (Pseudomonas aeruginosa [6]): 0.5 µg/mL; MIC (Escherichia coli [8]): 0.125 to 0.5 µg/mL; MIC (Pseudomonas aeruginosa [9]): 0.25 µg/mL; MIC (Pseudomonas aeruginosa [10]): > 16 µg/mL; MIC (Klebsiella pneumoniae [11]): 2 to 4 µg/mL; MIC (Staphylococcus aureus): > 16 µg/mL; MIC (Acinetobacter baumannii [12]; ATCC 19606 = CIP 70.34 = JCM 6841): 0.25 µg/mL |
| CC[C@H](C)[C@H](NC(=O)[C@H](CCCCN)NC(=O)[C@H]([C@@H](C)CC)N(C(=O)[C@H](CCCNC(=N)N)NC(=O)CCCCCNC(=O)[C@@H](N)CCCNC(=N)N)C(=O)[C@H](CCCNC(=N)N)NC(=O)CCCCCNC(=O)[C@@H](N)CCCNC(=N)N)C(=O)N[C@@H](CC(C)C)C(=O)N[C@@H](Cc1ccccc1)C(=O)N[C@@H](CCC(N)=O)C(=O)N[C@@H](CC(N)=O)C(=O)N[C@@H](CCCNC(=N)N)C(=O)N[C@@H](CCCNC(=N)N)C(=O)N[C@@H](CCSC)C(=O)N[C@@H](CCCCN)C(=O)N[C@@H](Cc1c[nH]c2ccccc12)C(=O)N[C@@H](CCCCN)C(=O)N[C@@H](CCCCN)C(=O)N[C@@H](CSC1CC(=O)N(CCC(=O)NCCOCCOC(=O)N[C@@H](CS)C(=O)N[C@H](C(=O)N[C@@H](CS)C(=O)N[C@H](C(=O)N[C@H](C(=O)N[C@@H](C)C(=O)N[C@@H](CS)C(=O)N[C@@H](C)C(=O)N[C@@H](CS)C(=O)N[C@H](C(N)=O)[C@@H](C)O)[C@@H](C)O)[C@@H](C)O)[C@@H](C)O)C1=O)C(N)=O (some centres undefined) (I: X3-KILFQNRRMKWKKC-NH2 / II: [X2]CTCTTACACT-NH2; linker I:14-II:N via Succinimide(1-C2H4CO,3-yl)) | 32 µg/mL | 4 to 8 µg/mL | 16 µg/mL | 16 to 32 µg/mL | 8 to 16 µg/mL | 32 µg/mL | 32 µg/mL | 64 µg/mL | > 64 µg/mL | 16 µg/mL | < 1% |  |
| CC[C@H](C)[C@H](NC(=O)[C@@H]1CCCN1C(=O)[C@H](CCCNC(=N)N)NC(=O)[C@@H]1CCCN1C(=O)[C@H](Cc1cnc[nH]1)NC(=O)[C@H](CO)NC(=O)[C@@H](NC(=O)[C@@H]1CCCN1C(=O)[C@H](CCCNC(=N)N)NC(=O)[C@@H]1CCCN1C(=O)[C@H](CO)NC(=O)[C@H](Cc1ccc(O)cc1)NC(=O)[C@@H]1CCCN1C(=O)[C@H](CCCNC(=N)N)NC(=O)[C@@H]1CCCN1C(=O)[C@H](CCCNC(=N)N)NC(=O)CCCCCNC(=O)[C@@H](N)CCCNC(=N)N)[C@@H](C)O)C(=O)N[C@@H](CCCNC(=N)N)C(=O)N[C@H](C(N)=O)C(C)C | > 64 µg/mL | 32 to 64 µg/mL | 32 to 64 µg/mL | > 64 µg/mL | > 64 µg/mL | > 64 µg/mL | > 64 µg/mL | > 64 µg/mL | > 64 µg/mL | 64 µg/mL | < 1% |  |
| CC[C@@H](C)[C@@H](NC(=O)[C@@H](CCCCN)NC(=O)[C@@H]([C@H](C)CC)N(C(=O)[C@@H](CCCNC(=N)N)NC(=O)CCCCCNC(=O)[C@H](N)CCCNC(=N)N)C(=O)[C@@H](CCCNC(=N)N)NC(=O)CCCCCNC(=O)[C@H](N)CCCNC(=N)N)C(=O)N[C@H](CC(C)C)C(=O)N[C@H](Cc1ccccc1)C(=O)N[C@H](CCC(N)=O)C(=O)N[C@H](CC(N)=O)C(=O)N[C@H](CCCNC(=N)N)C(=O)N[C@H](CCCNC(=N)N)C(=O)N[C@H](CCSC)C(=O)N[C@H](CCCCN)C(=O)N[C@H](Cc1c[nH]c2ccccc12)C(=O)N[C@H](CCCCN)C(=O)N[C@H](CCCCN)C(=O)N[C@H](CSC1CC(=O)N(CCC(=O)NCCOCCOC(=O)N[C@H](CS)C(=O)N[C@@H](C(=O)N[C@H](CS)C(=O)N[C@H](C)C(=O)N[C@@H](C(=O)N[C@H](C)C(=O)N[C@H](CS)C(=O)N[C@@H](C(=O)N[C@H](CS)C(=O)N[C@@H](C(N)=O)[C@H](C)O)[C@H](C)O)[C@H](C)O)[C@H](C)O)C1=O)C(N)=O (some centres undefined) | 8 µg/mL | 8 µg/mL | 8 µg/mL | 64 µg/mL | 16 µg/mL | 8 µg/mL | 8 µg/mL | 16 µg/mL | 32 µg/mL | 4 µg/mL | 1.6% |  |
| CC[C@H](C)[C@H](NC(=O)[C@H](CCCCN)NC(=O)[C@H]([C@@H](C)CC)N(C(=O)[C@H](CCCNC(=N)N)NC(=O)CCCCCNC(=O)[C@@H](N)CCCNC(=N)N)C(=O)[C@H](CCCNC(=N)N)NC(=O)CCCCCNC(=O)[C@@H](N)CCCNC(=N)N)C(=O)N[C@@H](CC(C)C)C(=O)N[C@@H](Cc1ccccc1)C(=O)N[C@@H](CCC(N)=O)C(=O)N[C@@H](CC(N)=O)C(=O)N[C@@H](CCCNC(=N)N)C(=O)N[C@@H](CCCNC(=N)N)C(=O)N[C@@H](CCSC)C(=O)N[C@@H](CCCCN)C(=O)N[C@@H](Cc1c[nH]c2ccccc12)C(=O)N[C@@H](CCCCN)C(=O)N[C@@H](CCCCN)C(=O)N[C@@H](CS)C(=O)N[C@H](C(=O)N[C@@H](CS)C(=O)N[C@H](C(=O)N[C@H](C(=O)N[C@@H](C)C(=O)N[C@@H](CS)C(=O)N[C@@H](C)C(=O)N[C@@H](CS)C(=O)N[C@H](C(N)=O)[C@@H](C)O)[C@@H](C)O)[C@@H](C)O)[C@@H](C)O (X3-KILFQNRRMKWKKCTCTTACACT-NH2) | 64 µg/mL | 8 to 16 µg/mL | 32 µg/mL | ≥ 64 µg/mL | 16 µg/mL | 32 µg/mL | 64 µg/mL | > 64 µg/mL | > 64 µg/mL | 16 to 32 µg/mL | < 1% |  |
| CC[C@H](C)[C@H](NC(=O)[C@H](CCCCN)NC(=O)[C@H]([C@@H](C)CC)N(C(=O)[C@H](CCCNC(=N)N)NC(=O)CCCCCNC(=O)[C@@H](N)CCCNC(=N)N)C(=O)[C@H](CCCNC(=N)N)NC(=O)CCCCCNC(=O)[C@@H](N)CCCNC(=N)N)C(=O)N[C@@H](CC(C)C)C(=O)N[C@@H](Cc1ccccc1)C(=O)N[C@@H](CCC(N)=O)C(=O)N[C@@H](CC(N)=O)C(=O)N[C@@H](CCCNC(=N)N)C(=O)N[C@@H](CCCNC(=N)N)C(=O)N[C@@H](CCSC)C(=O)N[C@@H](CCCCN)C(=O)N[C@@H](Cc1c[nH]c2ccccc12)C(=O)N[C@@H](CCCCN)C(=O)N[C@@H](CCCCN)C(N)=O | 8 µg/mL | 4 to 8 µg/mL | 16 µg/mL | > 64 µg/mL | > 64 µg/mL | 8 µg/mL | 8 µg/mL | 64 µg/mL | 32 to 64 µg/mL | 8 µg/mL | < 1% |  |
| CC[C@@H](C)[C@@H](NC(=O)[C@H]1CCCN1C(=O)[C@@H](CCCNC(=N)N)NC(=O)[C@H]1CCCN1C(=O)[C@@H](Cc1cnc[nH]1)NC(=O)[C@@H](CO)NC(=O)[C@H](NC(=O)[C@H]1CCCN1C(=O)[C@@H](CCCNC(=N)N)NC(=O)[C@H]1CCCN1C(=O)[C@@H](CO)NC(=O)[C@@H](Cc1ccc(O)cc1)NC(=O)[C@H]1CCCN1C(=O)[C@@H](CCCNC(=N)N)NC(=O)[C@H]1CCCN1C(=O)[C@@H](CCCNC(=N)N)NC(=O)CCCCCNC(=O)[C@H](N)CCCNC(=N)N)[C@H](C)O)C(=O)N[C@H](CCCNC(=N)N)C(=O)N[C@@H](C(=O)N[C@H](CSC1CC(=O)N(CCC(=O)NCCOCCOC(=O)N[C@H](CS)C(=O)N[C@@H](C(=O)N[C@H](CS)C(=O)N[C@H](C)C(=O)N[C@@H](C(=O)N[C@H](C)C(=O)N[C@H](CS)C(=O)N[C@@H](C(=O)N[C@H](CS)C(=O)N[C@@H](C(N)=O)[C@H](C)O)[C@H](C)O)[C@H](C)O)[C@H](C)O)C1=O)C(N)=O)C(C)C (some centres undefined) | 64 µg/mL | 32 µg/mL | 32 to 64 µg/mL | ≥ 64 µg/mL | 64 µg/mL | > 64 µg/mL | 32 µg/mL | 8 to 16 µg/mL | > 64 µg/mL | 64 µg/mL | < 1% |  |
